Screens deposited in PubChem BioAssay by Johns Hopkins Ion Channel Center.
Most compounds without a hit are left out; they make up all but 3.5% or so of the library.
MrgX1 PAM: allosterically activates human MrgX1 receptor signaling. B-score at 10 µM. hit rate 0.63% among 310,000. MrgX1-HEK293, Fluo-4 calcium flux, FDSS; stronger effect = higher value;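 active = plate-corrected calcium response at least 3 library SD above typical, normal starting fluorescence, not activating the receptor alone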;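 note: compound read alongside a low EC10 to EC30 dose of BAM8-22 agonist; peak minus trough fluorescence over baseline measured at the second addition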
Target sequence (Q96LB2 whole entry, looked up): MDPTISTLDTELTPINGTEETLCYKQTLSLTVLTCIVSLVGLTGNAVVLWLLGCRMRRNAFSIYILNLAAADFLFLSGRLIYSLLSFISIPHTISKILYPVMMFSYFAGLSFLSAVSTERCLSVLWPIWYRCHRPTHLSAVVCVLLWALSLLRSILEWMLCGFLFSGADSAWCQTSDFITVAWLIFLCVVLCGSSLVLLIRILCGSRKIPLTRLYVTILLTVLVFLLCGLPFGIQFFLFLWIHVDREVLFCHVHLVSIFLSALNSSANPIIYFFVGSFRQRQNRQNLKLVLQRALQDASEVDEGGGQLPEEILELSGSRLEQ
MrgX1 agonist: agonists of human MrgX1 receptor; MrgX1-HEK293 cells, Fluo-4 calcium fluorescence, agonist mode; stronger effect = higher value; B-score at 10 µM; hit rate 0.44% among 310,000;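 active = calcium response B-score plate-corrected fluorescence ratio at least 3 library SD, with starting fluorescence B-score inside 5 SD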
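Material: MrgX1-expressing HEK293 cells; input: 15,000 cells per well; doses: test compound given as first of three sequential additions; schedule: overnight plating before 1 h dye loading; technique: Fluo-4 NW calcium-flux fluorescence, kinetic read; evaluation: baseline-normalised fluorescence change ratio, B-scored; control set: plate-wise positive and negative controls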
MrgX1 antagonist: human MrgX1 receptor antagonism, primary screen. AID 588676. hit rate 1.3% among 310,000. B-score at 10 µM. MRGX1-HEK293 calcium flux, Fluo-4, BAM8-22 antagonism; stronger effect = lower value. Q96LB2;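 active = calcium-response B-score plate-corrected more than 3 library SD below zero, starting fluorescence within 5 deviations, no agonist response on first addition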;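 note: peak minus trough fluorescence over baseline after final BAM8-22 challenge near maximal dose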
RGS4 act: RGS4 potentiation or activation; HEK293 M3R/inducible RGS4, carbachol calcium flux Fluo4; stronger effect = lower value; B-score at 10 µM; hit rate 0.92% among 310,000;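 active = B-score of the integrated calcium signal more than 4 SD below the library mean, with starting fluorescence not abnormally high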;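 note: negative B-score means reduced calcium response which marks RGS4 activation or potentiation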
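Assay system: HEK293 FlpIn-TREx cells, stable M3R, doxycycline-inducible RGS4 / Probe or stimulus: carbachol, ECmax concentration / Times: overnight RGS4 induction, 30 min dye load 37 °C, 20 min compound RT / Signal: kinetic calcium fluorescence imaging with Fluo4-AM dye, 2 µM / Measure: Agonist-evoked peak-minus-minimum fluorescence over baseline, integrated ratio, B score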
RGS4 block: inhibitors of human RGS4 | P49798 | HEK293 M3R/RGS4 inducible, Fluo-4 calcium flux; stronger effect = higher value; triggered by carbachol at its EC20 | B-score at 10 µM | hit rate 0.45% among 310,000 | AID 463165;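 active = B-score, a plate-corrected calcium signal, over three deviations above library mean, with baseline fluorescence within five deviations of library mean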;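 note: RGS4 expression induced by doxycycline in cells with stable M3 receptor; B-score is computed from the integrated fluorescence ratio over baseline after carbachol; higher B-score means a larger calcium signal and so more RGS4 inhibition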
Target sequence (P49798 whole entry, looked up): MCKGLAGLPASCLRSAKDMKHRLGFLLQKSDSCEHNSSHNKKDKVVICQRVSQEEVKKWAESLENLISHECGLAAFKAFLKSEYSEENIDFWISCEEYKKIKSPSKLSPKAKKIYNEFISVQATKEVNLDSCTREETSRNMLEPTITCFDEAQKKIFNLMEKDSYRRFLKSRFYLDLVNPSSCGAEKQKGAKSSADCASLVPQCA
* = called active by the depositor; i = inactive; . = not tested or not shown.

SMILES | MrgX1 PAM | MrgX1 agonist | MrgX1 antagonist | RGS4 act | RGS4 block
O=C(N1CCOCC1)N1CCc2ccccc21 | i | i | i | i | i
N#CCCN(Cc1ccccc1)S(=O)(=O)c1cccs1 | i | i | i | i | i
O=S(=O)(c1ccc(Br)cc1)N1CCCN(Cc2ccccc2F)CC1 | i | i | i | -7.37* | i
CCN(Cc1ccccc1)c1ccc(/C=N/N=C(N)N)cc1 | i | i | -5.47* | i | i
CCC(C)(C)c1ccc(OCCCC[n+]2cccc(C)c2C)c(C(C)(C)CC)c1 | i | i | -5.34* | i | i
O=C(Nc1cccc(NC(=O)c2ccc(-c3cccc(Br)c3)o2)c1)c1ccco1 | i | i | i | -8.95* | i
COc1ccc(OC)c(/C=C2\N=C(c3ccccc3)OC2=O)c1 | i | i | i | -7.44* | i
N#C/C(=C\c1ccc(Sc2ccccc2)o1)c1nc2ccccc2[nH]1 | 7.59* | i | i | i | i
O=C(NCCC(NS(=O)(=O)OCC(Cl)(Cl)Cl)c1ccccc1)C(F)(F)F (stereo not given) | i | i | i | i | i
Cc1ccc(C(=O)Nc2ccc(Cl)cc2C)c(Cl)c1 | i | i | i | i | i
CCN(CC)CCCNC(=O)c1ccc(N2CCCCC2)c(NS(=O)(=O)c2ccc(C)cc2)c1 | i | 26.6* | i | i | i
C=CCc1cccc(Cl)c1OCCCNC1CCCC1 | i | i | i | i | i
CCCOc1ccc(C(=O)NNC(=S)NC(C)=O)cc1 | i | i | i | i | i
Cc1cccc(NS(=O)(=O)c2ccc(NC(=O)CN(c3cc([N+](=O)[O-])ccc3C)S(C)(=O)=O)cc2)c1 | i | i | i | i | 6.57*
COc1ccc(CCNC(=O)c2cc3c(=O)n4ccccc4nc3n(C3CCCCC3)c2=N)cc1 | i | i | i | -7.13* | i
O=C(Nc1cccnc1)Nc1cccc([N+](=O)[O-])c1 | i | i | -5.2* | i | i
Cc1c(NC(=O)C2(c3ccc(Cl)cc3)CCCC2)c(=O)n(-c2ccccc2)n1C | i | i | i | i | i
COC(=O)[C@@H]1C(c2c(OC)cc(OC)cc2OC)=NO[C@H]1C(=O)OC | i | i | -6.21* | i | i
O=C(CSc1ccccc1)Nc1ccc(N2CCOCC2)c(F)c1 | i | i | i | i | i
CCc1ccc(NC(=O)c2nc(S(=O)(=O)Cc3ccccc3)ncc2Cl)cc1 | i | i | i | i | i
Cc1ccc(-c2nc3ccccc3c(=O)n2NC(=S)N(C)C)cc1 | i | i | i | i | i
N#CCCCN1C(=O)C(=C(C#N)C#N)c2ccccc21 | i | 32.9* | i | i | i
COc1ccccc1CNC(=O)c1ccccc1NC(=O)C1=C(C)OCCS1 | i | i | i | i | i
COC(=O)c1ccccc1NC1CC(=O)N(c2c(C)cccc2C)C1=O (stereo not given) | i | i | i | i | i
O=c1c2c([N+](=O)[O-])cc([N+](=O)[O-])cc2sn1Cc1ccccc1 | i | 36.7* | i | i | i
SMILES | MrgX1 PAM | MrgX1 agonist | MrgX1 antagonist | RGS4 act | RGS4 block
Cc1c(N=C(N)/N=C(\N)Nc2ccccc2)c(=O)n(-c2ccccc2)n1C | i | i | -4.58* | i | i
N#Cc1c(-n2cccc2/C=N/O)sc2c1CCCC2 | i | 32.4* | i | i | i
O=C(NNC(=O)C1CC1c1ccccc1)Nc1cccc(Cl)c1 (stereo not given) | i | i | -5.38* | i | i
CCc1[nH]nc(C(=O)N2CCCC(CCC(=O)N3CCN(c4ccccn4)CC3)C2)c1C (stereo not given) | i | i | i | i | i
COC(=O)c1nc2cc3c(cc2c(C)c1C(=O)OC)OCO3 | i | i | i | i | i
Cc1ccc(C(=O)NC(=S)NNC(=O)c2ccc([N+](=O)[O-])cc2)cc1 | i | 40.5* | i | i | i
CCCCCn1nc(C)c(/C=N/NC(=O)c2ccoc2C)c1C | i | i | i | i | i
Cc1c(/C=N/NC(=O)c2ccccc2O)c2ccccn2c1C(=O)c1ccc(F)cc1 | i | i | -7.13* | i | i
COc1ccccc1-c1c(C)oc2cc(OC(=O)c3ccco3)ccc2c1=O | i | i | i | i | i
COc1ccccc1OCCCOc1ccc(/C=C2\SC(=O)NC2=O)cc1OC | i | i | i | -7.73* | i
CCc1ccc(Nc2n[n+](-c3ccccc3)c(-c3ccc(N(CC)CC)cc3)s2)cc1 | i | 44.7* | i | i | i
COc1ccc(OC)c(/C=C2/Sc3ccccc3C2=O)c1 | 8.69* | i | i | i | i
CC(C)(CO)NS(=O)(=O)c1ccc2c(c1)Cc1cc(S(=O)(=O)NC(C)(C)CO)ccc1-2 | i | i | i | i | i
CCOc1ccc(CCNC(=O)c2ccc(CS(=O)Cc3cccc(Cl)c3)o2)cc1 (stereo not given) | i | i | i | -9.38* | i
CCCCCCCCCCn1c2c(c(=N)c3c1CCC3)CCC2 | i | i | -6.17* | -8.74* | i
c1ccc(-c2nc3ccccn3c2NCc2ccc3c(c2)OCO3)cc1 | i | i | i | i | i
Cc1ccc(-c2cc(-c3ccccc3Cl)[nH]n2)c(O)c1 | i | i | i | i | i
CCN(CC)C(=O)C(=O)c1cn(CCOc2ccccc2)c2ccccc12 | i | i | i | -7.1* | i
COc1ccc(C)cc1Nc1n[n+](-c2ccccc2)c(-c2ccc(N(C)C)cc2)s1 | i | 33.6* | i | i | i
COC(=O)Oc1ccc(/C=N/NC(=O)CSCc2ccccc2Br)cc1OC | i | i | i | i | i
O=[N+]([O-])c1ccc(Cl)c(S(=O)(=O)Nc2ccc(-c3ccc(N4CCCC4)nn3)cc2)c1 | i | i | i | i | i
O=C1N/C(=N\S(=O)(=O)c2ccccc2)S/C1=C\c1cc([N+](=O)[O-])ccc1O | i | i | i | i | i
